Measurements reported in ChEMBL document CHEMBL3272019, “Synthesis and some properties and antitumor effects of the actinomycin lactam analog, (di(1-L-alpha, beta-diaminopropionic))actinomycin D1” (1976).
In brackets after ≈: the same amount, converted by molar mass. Activity calls are given as the source filed them. The rule behind the calls is not given here.

How the values were obtained:
[1] = tested on: Calf thymus DNA; test: Binding affinity to calf thymus DNA at 37.1 uM by visible and near-UV CD spectrophotometry; type: nucleic-acid assay; conditions: Bos taurus
Outline: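 Visible/near-UV CD of 37.1 µM drug, free and with calf thymus DNA at 0.53 mM nucleotide phosphorus, in 0.01 M sodium phosphate pH 7.0 at about 23°. Tandem 1-cm quartz cells were used. Concentration was fixed from absorbance at 440 nm (ε 23585 M⁻¹ cm⁻¹).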

[2] = tested on: P388; test: Antitumor activity against mouse P388 cells allografted in BDF1 mouse assessed as mean survival time at 0.2 mg/kg/injection, ip administered as single dose (reference value: 10.5 days); type: functional; conditions: route intraperitoneal
Outline: (§1)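 P388 leukaemia: 10⁶ cells implanted ip on day 0 into groups of eight male BDF mice. Dosing was ip daily on days 1–9, on days 1, 5 and 9, or as a single day-1 dose, over four- to fivefold dose ranges. Median survival time (range of deaths) and percent increase in life-span were recorded, with survivors/total counted at day 60.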

[3] = tested on: P388; test: Antitumor activity against mouse P388 cells allografted in BDF1 mouse assessed as mean survival time at 0.1 mg/kg/injection, ip administered daily for 9 days (reference value: 10.5 days); type: functional; conditions: route intraperitoneal; outline: as §1
[4] = tested on: L1210; test: Antitumor activity against mouse L1210 cells allografted in BDF1 mouse assessed as mean survival time at 0.0125 mg/kg/injection, ip administered daily for 9 days (reference value: 9.6 days); type: functional; conditions: route intraperitoneal
[5] = tested on: Sarcina; test: Antibacterial activity against Sarcina subflava assessed as growth inhibition; type: functional
[6] = tested on: Staphylococcus aureus; test: Antibacterial activity against Penicillin-resistant Staphylococcus aureus assessed as growth inhibition; type: functional
[7] = tested on: L1210; test: Antitumor activity against mouse L1210 cells allografted in BDF1 mouse assessed as mean survival time at 0.15 mg/kg/injection, ip administered intermittently on days 1, 5 and 9 (reference value: 9.6 days); type: functional; conditions: route intraperitoneal
[8] = tested on: B16; test: Antitumor activity against mouse B16 cells allografted in BDF1 mouse assessed as mean survival time at 0.05 mg/kg/injection, ip administered as single dose (reference value: 28 days); type: functional; conditions: route intraperitoneal
Outline: (§2)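 B16 melanoma in mice, standard screening method. Schedules were daily on days 1–9, on days 1, 5 and 9, or a single day-1 injection, each over a four- to fivefold dose range. Survival time (range of individual deaths) was recorded, percent increase in life-span computed against untreated controls, and survivors tallied.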

[9] = tested on: Bacillus subtilis; test: Antibacterial activity against Bacillus subtilis Marburg assessed as growth inhibition; type: functional
[10] = tested on: P388; test: Antitumor activity against mouse P388 cells allografted in BDF1 mouse assessed as increase in life span at 0.15 mg/kg/injection, ip administered intermittently on days 1, 5 and 9 measured on day 60; type: functional; conditions: 1440 h, route intraperitoneal; outline: as §1
[11] = tested on: L1210; test: Antitumor activity against mouse L1210 cells allografted in BDF1 mouse assessed as increase in life span at 0.2 mg/kg/injection, ip administered as single dose; type: functional; conditions: route intraperitoneal
[12] = tested on: B16; test: Antitumor activity against mouse B16 cells allografted in BDF1 mouse assessed as increase in life span at 0.075 mg/kg/injection, ip administered intermittently on days 1, 5 and 9 measured on day 60; type: functional; conditions: 1440 h, route intraperitoneal; outline: as §2
[13] = tested on: B16; test: Antitumor activity against mouse B16 cells allografted in BDF1 mouse assessed as increase in life span at 0.05 mg/kg/injection, ip administered as single dose measured on day 60; type: functional; conditions: 1440 h, route intraperitoneal; outline: as §2
[14] = tested on: P388; test: Antitumor activity against mouse P388 cells allografted in BDF1 mouse assessed as increase in life span at 0.1 mg/kg/injection, ip administered daily for 9 days measured on day 60; type: functional; conditions: route intraperitoneal; outline: as §1
[15] = tested on: L1210; test: Antitumor activity against mouse L1210 cells allografted in BDF1 mouse assessed as increase in lifespan at 0.15 mg/kg/injection, ip administered intermittently on days 1, 5 and 9; type: functional; conditions: route intraperitoneal
[16] = tested on: P388; test: Antitumor activity against mouse P388 cells allografted in BDF1 mouse assessed as mean survival time at 0.15 mg/kg/injection, ip administered intermittently on days 1, 5 and 9 (reference value: 10.5 days); type: functional; conditions: route intraperitoneal; outline: as §1
[17] = tested on: L1210; test: Antitumor activity against mouse L1210 cells allografted in BDF1 mouse assessed as increase in life span at 0.0125 mg/kg/injection, ip administered daily for 9 days; type: functional; conditions: 216 h, route intraperitoneal
[18] = tested on: B16; test: Antitumor activity against mouse B16 cells allografted in BDF1 mouse assessed as mean survival time at 0.075 mg/kg/injection, ip administered intermittently on days 1, 5 and 9 (reference value: 28 days); type: functional; conditions: route intraperitoneal; outline: as §2
[19] = tested on: Calf thymus DNA; test: Binding affinity to calf thymus DNA at 25 uM by visible and near-UV CD spectrophotometry; type: nucleic-acid assay; conditions: Bos taurus
Outline: (§3)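 CD spectra, visible and near-UV, of 25.0 µM drug alone and with DNA (calf thymus or PM2, 0.52 mM as nucleotide phosphorus) in 0.01 M sodium phosphate, pH 7.0. Recorded at about 23° in tandem 1-cm cylindrical quartz cells. Drug concentration was set spectrophotometrically at 440 nm.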

[20] = tested on: Pseudoalteromonas phage PM2; test: Binding affinity to bacteriophage PM2 DNA at 25 uM by visible and near-UV CD spectrophotometry; outline: as §3
[21] = tested on: B16; test: Antitumor activity against mouse B16 cells allografted in BDF1 mouse assessed as mean survival time at 0.05 mg/kg/injection, ip administered daily for 9 days (reference value: 28 days); type: functional; conditions: route intraperitoneal; outline: as §2
[22] = tested on: P388; test: Antitumor activity against mouse P388 cells allografted in BDF1 mouse assessed as increase in life span at 0.2 mg/kg/injection, ip administered as single dose measured on day 60; type: functional; conditions: 1440 h, route intraperitoneal; outline: as §1
[23] = tested on: B16; test: Antitumor activity against mouse B16 cells allografted in BDF1 mouse assessed as increase in life span at 0.05 mg/kg/injection, ip administered daily for 9 days measured on day 60; type: functional; conditions: route intraperitoneal; outline: as §2
[24] = tested on: L1210; test: Antitumor activity against mouse L1210 cells allografted in BDF1 mouse assessed as mean survival time at 0.2 mg/kg/injection, ip administered as single dose (reference value: 9.6 days); type: functional; conditions: route intraperitoneal

Cc1c2oc3c(C)ccc(C(=O)N[C@H]4CNC(=O)[C@H](C(C)C)N(C)C(=O)CN(C)C(=O)[C@@H]5CCCN5C(=O)[C@@H](C(C)C)NC4=O)c3nc-2c(C(=O)N[C@H]2CNC(=O)[C@H](C(C)C)N(C)C(=O)CN(C)C(=O)[C@@H]3CCCN3C(=O)[C@@H](C(C)C)NC2=O)c(N)c1=O
Activity [1]: Active
MST [2]: 14 days
MST [3]: 14.5 days
MST [4]: 11.2 days
MIC [5]: 0.35 µg/mL (≈ 0.286 µM)
MIC [6]: 0.35 µg/mL (≈ 0.286 µM)
MST [7]: 11 days
MST [8]: 29 days
MIC [9]: 0.9 µg/mL (≈ 0.734 µM)
IC50 ([9]; read-out: ID50 (the source's name)): 0.4 µg/mL (≈ 0.326 µM)
ILS at 0.15 mg/kg [10]: 33%
ILS at 0.2 mg/kg [11]: 22%
ILS at 0.075 mg/kg [12]: 14%
ILS at 0.05 mg/kg [13]: 4%
ILS at 0.1 mg/kg [14]: 38%
ILS at 0.15 mg/kg [15]: 14%
MST [16]: 14 days
ILS at 0.0125 mg/kg [17]: 17%
MST [18]: 32 days
Activity [19]: Active
Activity [20]: Active
MST [21]: 30 days
ILS at 0.2 mg/kg [22]: 33%
ILS at 0.05 mg/kg [23]: 7%
MST [24]: 11.8 days
